According to ChEMBL document CHEMBL1153060, “Part 1: Structure-Activity Relationship (SAR) investigations of fused pyrazoles as potent, selective and orally available inhibitors of p38alpha mitogen-activated protein kinase” (Bioorg Med Chem Lett, 2009):
≈ marks a conversion by molar mass, not a printed value.

Legend:
Rattus norvegicus [1] = test: Inhibition of LPS-induced TNFalpha production in po dosed Lewis rat administered 60 mins prior to LPS challenge measured after 90 mins by ELISA
Cytochrome P450 1A2 = biological target: T1, Cytochrome P450 1A2 (Homo sapiens, UniProt P05177); test: Inhibition of CYP1A2; type: ADME
T1 sequence (P05177 whole entry): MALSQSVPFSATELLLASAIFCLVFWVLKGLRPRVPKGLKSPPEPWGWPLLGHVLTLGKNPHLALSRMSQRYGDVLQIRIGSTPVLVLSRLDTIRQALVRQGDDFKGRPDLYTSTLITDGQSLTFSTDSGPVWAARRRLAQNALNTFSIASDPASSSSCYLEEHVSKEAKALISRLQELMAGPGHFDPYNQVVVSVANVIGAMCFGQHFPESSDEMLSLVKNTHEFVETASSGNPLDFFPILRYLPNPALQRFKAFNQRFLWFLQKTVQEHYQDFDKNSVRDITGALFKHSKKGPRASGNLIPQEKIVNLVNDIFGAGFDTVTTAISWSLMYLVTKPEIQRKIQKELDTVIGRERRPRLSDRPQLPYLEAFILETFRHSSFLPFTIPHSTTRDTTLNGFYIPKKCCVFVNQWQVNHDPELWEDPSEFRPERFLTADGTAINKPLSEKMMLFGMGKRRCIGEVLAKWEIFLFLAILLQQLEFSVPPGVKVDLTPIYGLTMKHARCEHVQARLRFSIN

THP-1 = test: Inhibition of LPS-induced TNFalpha release in human THP1 cells after 3 hrs; type: functional, cell-based; details: THP-1, 3 h
In short: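 THP1 cell line challenged with LPS, with TNFα secretion as read-out. IC50 is the mean of at least three independent dose–response curves, or of two where flagged.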

Rattus norvegicus [2] = test: Inhibition of LPS-induced TNFalpha production in Lewis rat at 0.3 mg/kg, po administered 60 mins prior to LPS challenge measured after 90 mins by ELISA
[3] = Clearance in Sprague-Dawley rat at 2 mg/kg, iv; type: ADME, organism-based; parameters: dose 2 mg/kg, route intravenous; details: in vivo
In short: (§1)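 Male Sprague–Dawley rats given 2.0 mg/kg iv (in DMSO) or 2.0 mg/kg po. Values are the mean of three rats. Reported parameters are CL, Vdss, t1/2, AUC(0-inf) and oral F.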

[4] = Solubility in simulated intestinal fluid; type: physicochemical
Rattus norvegicus [5] = test: Inhibition of LPS-induced TNFalpha production in Lewis rat at 0.03 mg/kg, po administered 60 mins prior to LPS challenge measured after 90 mins by ELISA
[6] = biological target: Mitogen-activated protein kinase 11 (Homo sapiens, UniProt Q15759); test: Inhibition of p38beta
Mitogen-activated protein kinase 11, sequence (Q15759 whole entry): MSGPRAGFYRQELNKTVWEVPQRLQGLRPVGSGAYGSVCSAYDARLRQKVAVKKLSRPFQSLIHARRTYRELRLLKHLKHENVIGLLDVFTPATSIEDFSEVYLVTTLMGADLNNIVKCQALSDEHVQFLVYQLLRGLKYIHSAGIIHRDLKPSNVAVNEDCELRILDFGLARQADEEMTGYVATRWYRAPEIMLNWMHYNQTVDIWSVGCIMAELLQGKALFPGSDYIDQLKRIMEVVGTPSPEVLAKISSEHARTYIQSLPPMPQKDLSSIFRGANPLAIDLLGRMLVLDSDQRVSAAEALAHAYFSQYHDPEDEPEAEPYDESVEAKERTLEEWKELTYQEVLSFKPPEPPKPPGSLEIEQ

[7] = Ratio of drug level in brain to plasma in Lewis rat; type: ADME; details: read-out: BPR
Rattus norvegicus [8] = test: Inhibition of LPS-induced TNFalpha production in Lewis rat at 0.01 mg/kg, po administered 60 mins prior to LPS challenge measured after 90 mins by ELISA
[9] = Protein binding in rat plasma by ultrafiltration method; details: read-out: PPB (converted)
[10] = Solubility in phosphate buffered saline; type: physicochemical
Cytochrome P450 3A4 = Cytochrome P450 3A4 (Homo sapiens, UniProt P08684); test: Inhibition of CYP3A4; type: ADME
Cytochrome P450 3A4, sequence (P08684 whole entry): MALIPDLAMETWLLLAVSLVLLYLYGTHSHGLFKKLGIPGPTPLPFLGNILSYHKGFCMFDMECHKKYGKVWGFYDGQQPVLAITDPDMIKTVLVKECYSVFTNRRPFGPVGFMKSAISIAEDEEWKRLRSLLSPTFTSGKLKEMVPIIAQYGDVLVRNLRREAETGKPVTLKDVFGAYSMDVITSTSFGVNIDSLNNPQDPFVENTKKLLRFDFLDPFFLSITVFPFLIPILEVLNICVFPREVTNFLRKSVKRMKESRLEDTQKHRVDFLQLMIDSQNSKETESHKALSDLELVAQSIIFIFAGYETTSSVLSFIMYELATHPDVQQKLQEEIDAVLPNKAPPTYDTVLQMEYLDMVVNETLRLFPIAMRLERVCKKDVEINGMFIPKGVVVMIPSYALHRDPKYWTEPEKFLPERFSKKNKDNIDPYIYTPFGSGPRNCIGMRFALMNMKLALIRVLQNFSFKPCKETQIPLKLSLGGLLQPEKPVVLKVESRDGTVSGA

[11] = Volume of distribution at steady state in Sprague-Dawley rat at 2 mg/kg, iv; type: ADME, organism-based; parameters: dose 2 mg/kg, route intravenous; details: in vivo, read-out: Vdss
In short: as §1

[12] = AUC (0 to infinity) in Sprague-Dawley rat at 2 mg/kg, po; type: ADME, organism-based; parameters: time infinity, dose 2 mg/kg, route oral; details: plasma
In short: as §1

Rattus norvegicus [13] = test: Inhibition of LPS-induced TNFalpha production in Lewis rat at 0.1 mg/kg, po administered 60 mins prior to LPS challenge measured after 90 mins by ELISA
[14] = biological target: Mitogen-activated protein kinase 14 (Homo sapiens, UniProt Q16539); test: Inhibition of human recombinant p38alpha assessed as phosphorylation of ATF2 by scintillation proximity assay
Mitogen-activated protein kinase 14, sequence (Q16539 whole entry): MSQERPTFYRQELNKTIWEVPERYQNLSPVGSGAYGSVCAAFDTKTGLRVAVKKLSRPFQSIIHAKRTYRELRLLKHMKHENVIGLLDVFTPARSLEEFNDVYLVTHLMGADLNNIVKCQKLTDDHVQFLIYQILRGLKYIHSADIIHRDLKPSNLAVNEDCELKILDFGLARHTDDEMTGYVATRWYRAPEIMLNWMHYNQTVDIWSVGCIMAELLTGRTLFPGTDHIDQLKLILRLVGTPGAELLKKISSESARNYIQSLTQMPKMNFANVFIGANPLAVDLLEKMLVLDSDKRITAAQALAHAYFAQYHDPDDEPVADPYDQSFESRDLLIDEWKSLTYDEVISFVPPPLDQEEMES

[15] = biological target: Mitogen-activated protein kinase 10 (Homo sapiens, UniProt P53779); test: Inhibition of JNK3
Mitogen-activated protein kinase 10, sequence (P53779 whole entry): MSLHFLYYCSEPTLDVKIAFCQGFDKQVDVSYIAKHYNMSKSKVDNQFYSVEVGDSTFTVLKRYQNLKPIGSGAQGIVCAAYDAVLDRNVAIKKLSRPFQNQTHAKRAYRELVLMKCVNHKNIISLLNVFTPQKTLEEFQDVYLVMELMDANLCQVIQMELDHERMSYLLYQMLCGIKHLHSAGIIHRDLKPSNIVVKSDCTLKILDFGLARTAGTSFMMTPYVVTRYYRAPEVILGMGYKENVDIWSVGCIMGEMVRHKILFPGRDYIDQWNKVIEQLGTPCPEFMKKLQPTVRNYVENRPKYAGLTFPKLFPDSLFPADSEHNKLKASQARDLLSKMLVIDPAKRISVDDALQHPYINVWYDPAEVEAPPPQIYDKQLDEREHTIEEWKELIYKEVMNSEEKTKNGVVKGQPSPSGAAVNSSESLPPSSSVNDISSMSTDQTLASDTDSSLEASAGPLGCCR

Rattus norvegicus [16] = organism: Rattus norvegicus; test: Plasma concentration in Lewis rat at ED50; type: ADME, organism-based; details: in vivo
Cytochrome P450 2C19 = Cytochrome P450 2C19 (Homo sapiens, UniProt P33261); test: Inhibition of CYP2C19; type: ADME
Cytochrome P450 2C19, sequence (P33261 whole entry): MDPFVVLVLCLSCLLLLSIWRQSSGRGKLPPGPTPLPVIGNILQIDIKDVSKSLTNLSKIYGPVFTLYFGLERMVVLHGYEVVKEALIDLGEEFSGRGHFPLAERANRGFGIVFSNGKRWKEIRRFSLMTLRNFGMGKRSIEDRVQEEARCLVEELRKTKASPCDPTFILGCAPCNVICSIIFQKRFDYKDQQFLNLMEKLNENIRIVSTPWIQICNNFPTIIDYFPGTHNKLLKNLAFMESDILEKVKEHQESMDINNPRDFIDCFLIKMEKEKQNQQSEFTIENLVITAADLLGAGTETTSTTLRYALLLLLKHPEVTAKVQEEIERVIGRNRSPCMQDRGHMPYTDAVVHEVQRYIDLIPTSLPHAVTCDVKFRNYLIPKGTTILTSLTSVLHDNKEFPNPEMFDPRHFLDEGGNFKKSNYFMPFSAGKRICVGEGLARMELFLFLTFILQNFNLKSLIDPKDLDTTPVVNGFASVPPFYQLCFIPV

[17] = biological target: Mitogen-activated protein kinase 8 (Homo sapiens, UniProt P45983); test: Inhibition of JNK1
Mitogen-activated protein kinase 8, sequence (P45983 whole entry): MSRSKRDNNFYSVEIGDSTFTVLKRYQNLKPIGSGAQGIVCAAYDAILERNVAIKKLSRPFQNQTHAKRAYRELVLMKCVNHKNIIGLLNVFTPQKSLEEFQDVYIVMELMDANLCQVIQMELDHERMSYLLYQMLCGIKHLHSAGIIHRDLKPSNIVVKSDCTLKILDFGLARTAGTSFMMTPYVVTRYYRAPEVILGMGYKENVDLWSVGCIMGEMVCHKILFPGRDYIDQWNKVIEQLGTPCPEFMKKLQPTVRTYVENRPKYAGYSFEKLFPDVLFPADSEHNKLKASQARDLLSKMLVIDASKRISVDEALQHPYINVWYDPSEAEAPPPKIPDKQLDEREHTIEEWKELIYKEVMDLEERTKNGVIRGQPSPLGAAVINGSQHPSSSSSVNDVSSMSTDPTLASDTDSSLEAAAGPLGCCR

Homo sapiens = organism: Homo sapiens; test: Protein binding in human plasma by ultrafiltration method; details: read-out: PPB (converted)
Cytochrome P450 2D6 = Cytochrome P450 2D6 (Homo sapiens, UniProt P10635); test: Inhibition of CYP2D6; type: ADME
Cytochrome P450 2D6, sequence (P10635 whole entry): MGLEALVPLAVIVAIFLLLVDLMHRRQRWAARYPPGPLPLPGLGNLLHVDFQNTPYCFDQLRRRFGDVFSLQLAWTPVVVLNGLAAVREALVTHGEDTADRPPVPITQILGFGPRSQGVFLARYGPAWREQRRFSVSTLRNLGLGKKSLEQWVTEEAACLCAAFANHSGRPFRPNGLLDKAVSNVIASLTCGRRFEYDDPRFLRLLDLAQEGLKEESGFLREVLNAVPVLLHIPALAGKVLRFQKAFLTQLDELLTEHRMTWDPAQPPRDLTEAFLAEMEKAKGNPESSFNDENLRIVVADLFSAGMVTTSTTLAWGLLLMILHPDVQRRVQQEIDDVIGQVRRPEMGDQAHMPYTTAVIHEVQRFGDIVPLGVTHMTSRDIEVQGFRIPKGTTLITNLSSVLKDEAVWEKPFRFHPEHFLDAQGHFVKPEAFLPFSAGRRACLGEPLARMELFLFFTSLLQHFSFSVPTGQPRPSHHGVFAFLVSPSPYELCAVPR

[18] = biological target: Mitogen-activated protein kinase 9 (Homo sapiens, UniProt P45984); test: Inhibition of JNK2
Mitogen-activated protein kinase 9, sequence (P45984 whole entry): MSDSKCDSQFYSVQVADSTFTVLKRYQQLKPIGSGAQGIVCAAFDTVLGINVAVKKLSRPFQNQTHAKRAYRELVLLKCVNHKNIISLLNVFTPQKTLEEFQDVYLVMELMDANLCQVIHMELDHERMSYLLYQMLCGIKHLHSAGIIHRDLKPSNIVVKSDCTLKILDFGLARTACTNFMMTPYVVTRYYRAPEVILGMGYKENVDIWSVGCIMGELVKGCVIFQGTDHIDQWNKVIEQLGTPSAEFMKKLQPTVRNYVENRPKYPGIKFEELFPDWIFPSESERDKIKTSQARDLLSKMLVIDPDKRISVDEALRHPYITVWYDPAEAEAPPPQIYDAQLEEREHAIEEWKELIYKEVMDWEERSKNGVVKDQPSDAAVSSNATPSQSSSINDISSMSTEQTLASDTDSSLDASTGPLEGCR

[19] = Oral bioavailability in Sprague-Dawley rat at 2 mg/kg; type: ADME, organism-based; details: in vivo
In short: as §1

Cytochrome P450 2C9 = Cytochrome P450 2C9 (Homo sapiens, UniProt P11712); test: Inhibition of CYP2C9; type: ADME
Cytochrome P450 2C9, sequence (P11712 whole entry): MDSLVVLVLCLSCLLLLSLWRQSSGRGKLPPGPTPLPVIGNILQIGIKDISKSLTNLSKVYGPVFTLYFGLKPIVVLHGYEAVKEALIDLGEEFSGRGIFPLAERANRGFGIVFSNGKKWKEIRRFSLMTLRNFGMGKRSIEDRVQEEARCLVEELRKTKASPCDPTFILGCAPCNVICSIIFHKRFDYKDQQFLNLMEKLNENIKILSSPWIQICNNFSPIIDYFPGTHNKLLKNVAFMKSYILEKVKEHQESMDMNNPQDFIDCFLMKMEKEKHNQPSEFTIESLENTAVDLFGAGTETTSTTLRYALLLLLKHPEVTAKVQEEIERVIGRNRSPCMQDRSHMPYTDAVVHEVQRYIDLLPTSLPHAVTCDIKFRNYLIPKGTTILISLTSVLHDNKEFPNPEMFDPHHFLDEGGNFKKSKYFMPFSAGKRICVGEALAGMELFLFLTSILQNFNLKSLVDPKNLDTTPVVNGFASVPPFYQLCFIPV

[20] = biological target: T2, Mitogen-activated protein kinase 13 (Homo sapiens, UniProt O15264); test: Inhibition of p38delta
T2 sequence (O15264 whole entry): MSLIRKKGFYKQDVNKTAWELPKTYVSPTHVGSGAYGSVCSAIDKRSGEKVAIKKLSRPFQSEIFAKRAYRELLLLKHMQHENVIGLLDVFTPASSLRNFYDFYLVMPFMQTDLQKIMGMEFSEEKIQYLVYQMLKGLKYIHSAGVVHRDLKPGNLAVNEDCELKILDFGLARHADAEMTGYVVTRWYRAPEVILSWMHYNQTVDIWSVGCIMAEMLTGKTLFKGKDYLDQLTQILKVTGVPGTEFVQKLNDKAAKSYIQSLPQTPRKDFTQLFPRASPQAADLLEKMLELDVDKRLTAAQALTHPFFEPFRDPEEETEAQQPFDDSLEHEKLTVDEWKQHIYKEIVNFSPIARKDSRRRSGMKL

[21] = Solubility in 0.01N HCl; type: physicochemical
[22] = biological target: T3, Mitogen-activated protein kinase 12 (Homo sapiens, UniProt P53778); test: Inhibition of p38-gamma
T3 sequence (P53778 whole entry): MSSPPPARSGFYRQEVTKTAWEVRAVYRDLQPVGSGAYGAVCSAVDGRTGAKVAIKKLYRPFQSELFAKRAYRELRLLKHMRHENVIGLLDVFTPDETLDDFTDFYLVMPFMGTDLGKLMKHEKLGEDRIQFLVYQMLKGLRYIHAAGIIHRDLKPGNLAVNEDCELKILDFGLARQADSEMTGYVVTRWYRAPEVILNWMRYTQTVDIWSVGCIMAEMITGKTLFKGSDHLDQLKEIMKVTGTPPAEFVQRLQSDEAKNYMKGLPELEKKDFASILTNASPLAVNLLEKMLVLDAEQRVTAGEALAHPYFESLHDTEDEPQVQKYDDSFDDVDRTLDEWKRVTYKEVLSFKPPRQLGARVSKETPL

[23] = Half life in Sprague-Dawley rat at 2 mg/kg, iv; type: ADME, organism-based; parameters: dose 2 mg/kg, route intravenous; details: in vivo
In short: as §1

Blood = test: Inhibition of TNF-alpha-stimulated IL8 production in human whole blood incubated for 1 hr before TNFalpha challenge measured after 16 to 18 hrs; type: functional, tissue-based
In short: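 Human whole blood diluted to 50% and stimulated with TNFα, with IL-8 secretion as read-out. IC50 is the mean of at least three independent dose–response curves, or of two where flagged.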

[24] = biological target: RAF proto-oncogene serine/threonine-protein kinase (Homo sapiens) (UniProt P04049); test: Inhibition of c-Raf at 1.5 uM; values are per cent of control
RAF proto-oncogene serine/threonine-protein kinase (Homo sapiens), sequence (P04049 whole entry): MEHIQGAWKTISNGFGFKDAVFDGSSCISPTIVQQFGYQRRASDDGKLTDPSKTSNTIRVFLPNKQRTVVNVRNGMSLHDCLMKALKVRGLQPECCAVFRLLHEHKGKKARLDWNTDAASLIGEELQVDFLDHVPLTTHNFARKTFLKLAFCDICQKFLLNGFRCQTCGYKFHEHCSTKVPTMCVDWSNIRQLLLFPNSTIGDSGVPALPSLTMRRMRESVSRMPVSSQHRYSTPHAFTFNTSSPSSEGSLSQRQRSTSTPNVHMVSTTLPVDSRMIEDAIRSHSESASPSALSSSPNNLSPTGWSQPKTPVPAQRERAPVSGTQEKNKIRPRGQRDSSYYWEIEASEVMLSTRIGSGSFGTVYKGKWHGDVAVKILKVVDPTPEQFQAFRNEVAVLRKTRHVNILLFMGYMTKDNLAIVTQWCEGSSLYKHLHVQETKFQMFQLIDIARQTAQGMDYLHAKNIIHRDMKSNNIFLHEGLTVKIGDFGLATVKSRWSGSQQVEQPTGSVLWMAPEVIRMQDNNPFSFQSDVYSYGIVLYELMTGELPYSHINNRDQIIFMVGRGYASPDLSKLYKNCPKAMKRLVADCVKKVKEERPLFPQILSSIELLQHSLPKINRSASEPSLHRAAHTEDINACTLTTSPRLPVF

Cn1c(=O)cc(Nc2cc(C(=O)NC3CC3)ccc2Cl)c2cnn(-c3ccc(F)cc3)c21
ED50 (Rattus norvegicus [1]): 0.1 mg/kg | IC50 (Cytochrome P450 1A2): > 30 µM | IC50 (THP-1): 0.0011 µM | inhibition in vivo at 0.3 mg/kg (Rattus norvegicus [2]): 97.4% | clearance [3]: 4.33 mL/min/kg | solubility [4]: 38.8 µg/mL (≈ 85.9 µM) | inhibition in vivo at 0.03 mg/kg (Rattus norvegicus [5]): 5.6% | IC50 [6]: 0.004 µM | Kp [7]: 0.04 | inhibition in vivo at 0.01 mg/kg (Rattus norvegicus [8]): 21% | fraction unbound [9]: 0.03 | solubility [10]: 26.6 µg/mL (≈ 58.9 µM) | IC50 (Cytochrome P450 3A4): > 30 µM | Vd [11]: 0.97 L/kg | AUC(0-inf) [12]: 6550 ng·h/mL | inhibition in vivo at 0.1 mg/kg (Rattus norvegicus [13]): 50.1% | IC50 [14]: 0.0015 µM | IC50 [15]: > 10 µM | Cp (Rattus norvegicus [16]): 3.2 ng/mL | IC50 (Cytochrome P450 2C19): > 21 µM | IC50 [17]: > 10 µM | fraction unbound (Homo sapiens): 0.06 | IC50 (Cytochrome P450 2D6): > 21 µM | IC50 [18]: > 10 µM | bioavailability [19]: 84% | IC50 (Cytochrome P450 2C9): > 21 µM | IC50 [20]: > 10 µM | solubility [21]: 31.2 µg/mL (≈ 69 µM) | IC50 [22]: > 10 µM | half-life [23]: 5.8 h | IC50 (Blood): 0.0025 µM | residual activity [24]: 40%
